Results: ChEMBL document CHEMBL1153575, “Synthesis and in vitro anticancer activity of 2,4-azolidinedione-acetic acids derivatives” (2009)

How the values were obtained:
Assay type in all cases: functional
[1] = tested on: UO-31; test: Cytotoxicity against human UO31 cells assessed as cell growth at 10 uM after 48 hrs by sulforhodamine B assay; conditions: UO-31, 48 h, read-out: Activity
Outline: (§1)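 Single-dose primary screen at 10^-5 M (final) across a panel of about 60 human tumour cell lines. Cells were inoculated and preincubated 24–48 h, then the compound was added once and incubated a further 48 h. Protein was stained with sulforhodamine B and read spectrophotometrically. Percent growth is given relative to untreated control cells.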

[2] = tested on: HCT-116; test: Cytotoxicity against human HCT116 cells assessed as cell growth at 10 uM after 48 hrs by sulforhodamine B assay; conditions: HCT-116, 48 h, read-out: Activity; outline: as §1
[3] = tested on: OVCAR-5; test: Cytotoxicity against human OVCAR5 cells assessed as cell growth at 10 uM after 48 hrs by sulforhodamine B assay; conditions: OVCAR-5, 48 h, read-out: Activity; outline: as §1
[4] = tested on: TK-10; test: Cytotoxicity against human TK10 cells assessed as cell growth at 10 uM after 48 hrs by sulforhodamine B assay; conditions: TK-10, 48 h, read-out: Activity; outline: as §1
[5] = Cytotoxicity against human IGROV cells assessed as cell growth at 10 uM after 48 hrs by sulforhodamine B assay; conditions: read-out: Activity; outline: as §1
[6] = tested on: ACHN; test: Cytotoxicity against human ACHN cells assessed as cell growth at 10 uM after 48 hrs by sulforhodamine B assay; conditions: read-out: Activity; outline: as §1
[7] = tested on: SR; test: Cytotoxicity against human SR cells assessed as cell growth at 10 uM after 48 hrs by sulforhodamine B assay; conditions: read-out: Activity; outline: as §1
[8] = Growth inhibition of human Hs 578T cells after 48 hrs by sulforhodamine B assay; conditions: for CC50: read-out: pLC50 (the source's name) (converted); for TGI: read-out: pTGI (converted)
Outline: (§2)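 Five-concentration assay in about 60 human tumour lines, using 10-fold dilutions from 10^-4 to 10^-8 M with 48 h continuous exposure and an SRB protein endpoint. Percent growth at each level comes from time-zero, untreated-control and treated absorbances. GI50 is 50% lower net protein increase than control. Values beyond the tested range are given as greater or less than the extreme concentration.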

[9] = tested on: HL-60(TB); test: Growth inhibition of human HL-60(TB) cells after 48 hrs by sulforhodamine B assay; conditions: HL-60, 48 h
Outline: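 Cells inoculated and preincubated 24–48 h in microtiter plates, then exposed continuously for 48 h to five 10-fold dilutions from 10^-4 to 10^-8 M. End point by sulforhodamine B protein staining, read spectrophotometrically against untreated controls and time-zero absorbance. Percent growth computed per concentration; GI50 taken where [(Ti−Tz)/(C−Tz)]×100 = 50, expressed as log molar value.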

[10] = tested on: TK-10; test: Growth inhibition of human TK10 cells after 48 hrs by sulforhodamine B assay; conditions: TK-10, 48 h; outline: as §2
[11] = tested on: PC-3; test: Growth inhibition of human PC3 cells after 48 hrs by sulforhodamine B assay; conditions: PC-3, 48 h; outline: as §2
[12] = tested on: SN12C; test: Growth inhibition of human SN12C cells after 48 hrs by sulforhodamine B assay; outline: as §2
[13] = tested on: SR; test: Growth inhibition of human SR cells after 48 hrs by sulforhodamine B assay; conditions: for TGI: read-out: pTGI (converted); outline: as §2
[14] = tested on: SNB-; test: Growth inhibition of human SNB cells after 48 hrs by sulforhodamine B assay; outline: as §2
[15] = tested on: SK-OV-3; test: Growth inhibition of human SKOV3 cells after 48 hrs by sulforhodamine B assay; conditions: SK-OV-3, 48 h; outline: as §2
[16] = tested on: OVCAR-4; test: Growth inhibition of human OVCAR4 cells after 48 hrs by sulforhodamine B assay; conditions: OVCAR-4, 48 h; outline: as §2
[17] = tested on: SF-539; test: Growth inhibition of human SF539 cells after 48 hrs by sulforhodamine B assay; conditions: SF-539, 48 h; outline: as §2
[18] = tested on: LOX IMVI; test: Growth inhibition of human LOXIMVI cells after 48 hrs by sulforhodamine B assay; outline: as §2
[19] = tested on: SF-268; test: Growth inhibition of human SF268 cells after 48 hrs by sulforhodamine B assay; conditions: SF-268, 48 h; outline: as §2
[20] = tested on: MDA-MB-231; test: Growth inhibition of human MDA-MB-231 cells after 48 hrs by sulforhodamine B assay; conditions: MDA-MB-231, 48 h; for TGI: read-out: pTGI (converted); outline: as §2
[21] = tested on: NCI-H226; test: Growth inhibition of human NCI-H226 cells after 48 hrs by sulforhodamine B assay; conditions: NCI-H226, 48 h; outline: as §2
[22] = tested on: CCRF-CEM; test: Growth inhibition of human CCRF-CEM cells after 48 hrs by sulforhodamine B assay; outline: as §2
[23] = tested on: U-251; test: Growth inhibition of human U251 cells after 48 hrs by sulforhodamine B assay; conditions: U-251, 48 h; outline: as §2
[24] = tested on: RPMI-8226; test: Growth inhibition of human RPMI8226 cells after 48 hrs by sulforhodamine B assay; conditions: RPMI-8226, 48 h; outline: as §2
[25] = tested on: MOLT-4; test: Growth inhibition of human MOLT4 cells after 48 hrs by sulforhodamine B assay; conditions: MOLT-4, 48 h; outline: as §2
[26] = tested on: HOP-92; test: Growth inhibition of human HOP92 cells after 48 hrs by sulforhodamine B assay; conditions: HOP-92, 48 h; outline: as §2
[27] = tested on: HOP-62; test: Growth inhibition of human HOP62 cells after 48 hrs by sulforhodamine B assay; conditions: HOP-62, 48 h; outline: as §2
[28] = tested on: RPMI-8226; test: Cytotoxicity against human RPMI8226 cells assessed as cell growth at 10 uM after 48 hrs by sulforhodamine B assay; conditions: RPMI-8226, 48 h, read-out: Activity; outline: as §1
[29] = tested on: SF-268; test: Cytotoxicity against human SF268 cells assessed as cell growth at 100 uM after 48 hrs by sulforhodamine B assay; conditions: SF-268, 48 h, read-out: Activity
Outline: (§3)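 Primary one-dose screen on a three-line panel (MCF7 breast, NCI-H460 lung, SF-268 CNS) at 10^-4 M. Cells were preincubated 24–48 h before a single addition of the agent, followed by 48 h incubation. Endpoint was SRB protein staining, reported as percent growth versus untreated controls.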

[30] = tested on: NCI-H460; test: Cytotoxicity against human NCI-H460 cells assessed as cell growth at 100 uM after 48 hrs by sulforhodamine B assay; conditions: NCI-H460, 48 h, read-out: Activity; outline: as §3
[31] = tested on: A498; test: Growth inhibition of human A498 cells after 48 hrs by sulforhodamine B assay; conditions: A498, 48 h; outline: as §2
[32] = tested on: MCF7; test: Cytotoxicity against human MCF7 cells assessed as cell growth at 100 uM after 48 hrs by sulforhodamine B assay; conditions: MCF7, 48 h, read-out: Activity; outline: as §3
[33] = tested on: NCI-H23; test: Growth inhibition of human NCI-H23 cells after 48 hrs by sulforhodamine B assay; conditions: NCI-H23, 48 h; outline: as §2
[34] = tested on: CAKI-1; test: Cytotoxicity against human Caki1 cells assessed as cell growth at 10 uM after 48 hrs by sulforhodamine B assay; conditions: CAKI-1, 48 h, read-out: Activity; outline: as §1
[35] = read-out: pLC50 (the source's name) (converted)

NS(=O)(=O)c1ccc(NC(=O)CN2C(=O)CNC2=O)cc1
growth at 10 µM [1]: 26%

CN(C)c1ccc(/C=C2\NC(=O)N(CC(=O)Nc3ccccc3C(F)(F)F)C2=O)cc1
growth at 10 µM [2]: 31%

COc1ccc(/C=C2\NC(=O)N(CC(=O)Nc3nccs3)C2=O)cc1
growth at 10 µM [3]: 76.5%

O=C(CN1C(=O)S/C(=C\C=C\c2ccccc2)C1=O)Nc1ccccc1C(F)(F)F
growth at 10 µM [4]: 62.5%

O=C(CN1C(=O)N/C(=C\c2ccccc2)C1=O)Nc1ccc(Cl)cc1
growth at 10 µM [5]: -3.51%
growth at 10 µM [6]: 1.51%
growth at 10 µM [1]: -83.1%

NS(=O)(=O)c1ccc(NC(=O)CC2NC(=O)NC2=O)cc1 (stereo not given)
growth at 10 µM [7]: 68.3%

CN(C)c1ccc(/C=C2\SC(=O)N(CC(=O)Nc3ccccc3C(F)(F)F)C2=O)cc1
growth at 10 µM [7]: 45.8%

O=C(CN1C(=O)N/C(=C\c2ccc(Cl)cc2)C1=O)Nc1ccc(Cl)cc1
GI50 [8]: 10.7 µM
CC50 [8]: > 100 µM
TGI [8]: 38 µM
GI50 [9]: 19.5 µM
CC50 [9, 35]: > 100 µM
TGI ([9]; read-out: pTGI (converted)): 46.8 µM
GI50 [10]: 17 µM
CC50 [10, 35]: > 100 µM
TGI ([10]; read-out: pTGI (converted)): 42.7 µM
GI50 [11]: 18.6 µM
CC50 [11, 35]: > 100 µM
TGI ([11]; read-out: pTGI (converted)): 46.8 µM
GI50 [12]: 17 µM
LC50 [12]: > 100 µM
TGI ([12]; read-out: pTGI (converted)): 47.9 µM
GI50 [13]: 7.08 µM
LC50 [13]: > 100 µM
TGI [13]: 67.6 µM
GI50 [14]: 13.2 µM
CC50 [14, 35]: > 100 µM
TGI ([14]; read-out: pTGI (converted)): 36.3 µM
GI50 [15]: 19.5 µM
LC50 [15]: > 100 µM
TGI ([15]; read-out: pTGI (converted)): 51.3 µM
GI50 [16]: 13.2 µM
CC50 [16, 35]: > 100 µM
TGI ([16]; read-out: pTGI (converted)): 64.6 µM
GI50 [17]: 16.6 µM
CC50 [17, 35]: 89.1 µM
TGI ([17]; read-out: pTGI (converted)): 38.9 µM
GI50 [18]: 15.5 µM
CC50 [18, 35]: 66.1 µM
TGI ([18]; read-out: pTGI (converted)): 32.4 µM
GI50 [19]: 10.5 µM
CC50 [19, 35]: 85.1 µM
TGI ([19]; read-out: pTGI (converted)): 29.5 µM
GI50 [20]: 16.2 µM
LC50 [20]: > 100 µM
TGI [20]: 42.7 µM
GI50 [21]: 15.8 µM
CC50 [21, 35]: > 100 µM
TGI ([21]; read-out: pTGI (converted)): 44.7 µM
GI50 [22]: 14.8 µM
LC50 [22]: 67.6 µM
TGI ([22]; read-out: pTGI (converted)): 31.6 µM
GI50 [23]: 14.8 µM
LC50 [23]: 60.3 µM
TGI ([23]; read-out: pTGI (converted)): 29.5 µM
GI50 [24]: 20.9 µM
LC50 [24]: > 100 µM
TGI ([24]; read-out: pTGI (converted)): 67.6 µM
GI50 [25]: 11 µM
CC50 [25, 35]: 72.4 µM
TGI ([25]; read-out: pTGI (converted)): 28.2 µM
GI50 [26]: 17.4 µM
LC50 [26]: > 100 µM
TGI ([26]; read-out: pTGI (converted)): 50.1 µM
GI50 [27]: 15.1 µM
LC50 [27]: > 100 µM
TGI ([27]; read-out: pTGI (converted)): 43.7 µM

O=C(CN1C(=O)S/C(=C\c2ccc(Cl)cc2)C1=O)Nc1ccccc1C(F)(F)F
growth at 10 µM [1]: 75.8%

O=C(CN1C(=O)N/C(=C\C=C\c2ccccc2)C1=O)Nc1ccccc1C(F)(F)F
growth at 10 µM [28]: 26.6%

O=C(CN1C(=O)N/C(=C\C=C\c2ccccc2)C1=O)Nc1ccc(Cl)cc1
GI50 [8]: 21.9 µM
CC50 [8]: > 100 µM
TGI [8]: 52.5 µM
GI50 [13]: 33.9 µM
LC50 [13]: > 100 µM
TGI [13]: > 100 µM
growth at 100 µM [29]: 39%
growth at 100 µM [30]: 17%
GI50 [20]: 26.3 µM
LC50 [20]: > 100 µM
TGI [20]: > 100 µM
GI50 [31]: 17.8 µM
CC50 [31, 35]: 77.6 µM
TGI ([31]; read-out: pTGI (converted)): 37.2 µM
growth at 100 µM [32]: 7%
GI50 [33]: 31.6 µM
LC50 [33]: > 100 µM
TGI ([33]; read-out: pTGI (converted)): > 100 µM

NS(=O)(=O)c1ccc(NC(=O)CC2SC(=O)NC2=O)cc1 (stereo not given)
growth at 10 µM [34]: 54.2%
